Data set [1] concerns Staphylococcus aureus. Briefly: Antibacterial activity against vancomycin-resistant Staphylococcus aureus. The data set is classed as functional.
The test system of data set [2] is Staphylococcus aureus. Briefly: Antibacterial activity against methicillin-resistant Staphylococcus aureus. It is filed as functional.
For data set [3], the system named is Staphylococcus aureus. The experiment in a line: Antibacterial activity against Staphylococcus aureus ATCC 29213 assessed as inhibition of protein synthesis at 8 times MIC treated 5 mins before [3H]leucine challenge measured after 30 mins by [3H]leucine incorporation assay. It is filed as functional, organism-based. In short, it runs like this:
(§1)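 Cells were added to triplicate wells with compound (0.25-4.0 μg/mL), with 5% DMSO as the no-drug control; protein-synthesis reactions used M9 minimal medium. After 5 min at room temperature, 0.5-1.0 μCi of [3H]thymidine, uridine, N-acetylglucosamine or leucine was added. Reactions ran 15-30 min (60 min for cell wall). Cold-TCA precipitates were filtered, washed and scintillation-counted.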

The test system of data set [4] is Staphylococcus aureus. Briefly: Antibacterial activity against Staphylococcus aureus assessed as depolarization at 32 mg/L measured for 60 mins by fluorescence spectrophotometer relative to nisin. It is filed as functional, organism-based. An outline of the steps: (§2)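 Cells were loaded with 0.4 μM diSC3(5) for 1 h at 37 °C, then KCl was added. After compound addition in a stirred cuvette at 37 °C, fluorescence (ex 622, em 670 nm) was followed for 60 min. Cells plus dye gave the background; the change was expressed as % of the nisin control (100%).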

The test system of data set [5] is Nucleic Acid. Briefly: Binding affinity to DNA AT hairpin (5'-CGAAAAACAAAAAGTTTTTCG- 3') oligonucleotide by ethidium bromide displacement assay. The data set is classed as nucleic-acid assay. In short, it runs like this: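 DNA binding: ethidium bromide (4.0 μM) and AT hairpin (8.0 μM) in 0.1 M Tris-HCl with 25 mM NaCl, pH 7.0, were titrated with compound. Fluorescence (ex 545, em 595 nm) was read after 5 min and corrected for volume. K = K_EB[E]/[agent], where [agent] is the concentration that lowers fluorescence by 50%.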

Data set [6] relates to Staphylococcus aureus. Briefly: Antibacterial activity against glycopeptide-intermediate Staphylococcus aureus. It is filed as functional.
Data set [7] concerns Nucleic Acid. Briefly: Binding affinity to Staphylococcus aureus DNA at 25 to 200 ug/mL by Hoescht dye competition assay. The data set is classed as nucleic-acid assay. An outline of the steps:
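Compounds at 25, 50, 100, 150 and 200 mg/L were added in triplicate, and the drop in emission at 461 nm was measured against Hoechst-stained untreated cells.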

Data set [8] deals with Nucleic Acid. The experiment in a line: Binding affinity to Escherichia coli DNA at 25 to 200 ug/mL by Hoescht dye competition assay. The data set is classed as nucleic-acid assay.
The test system of data set [9] is Staphylococcus aureus. Briefly: Antibacterial activity against Staphylococcus aureus ATCC 29213 assessed as inhibition of RNA synthesis at 8 times MIC treated 5 mins before [3H]uridine challenge measured after 30 mins by [3H]uridine incorporation assay. It is filed as functional, organism-based. In short, it runs like this: as §1
Data set [10] has as its system Staphylococcus aureus. The experiment in a line: Antibacterial activity against Staphylococcus aureus ATCC 29213 assessed as inhibition of cell wall synthesis at 8 times MIC treated 5 mins before [3H]N-acetylglucosamine challenge measured after 30 mins by [3H]N-acetylglucosamine incorporation assay. It is filed as functional, organism-based. An outline of the steps: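 Culture added to triplicate wells with agent (0.25-4.0 μg/mL) or 5% DMSO no-drug control. Pre-incubated 5 min at room temperature, then [3H]N-acetylglucosamine at 0.5-1.0 μCi. Stopped with cold 5% TCA and held 30 min on ice. Precipitate filter-collected, washed, and scintillation counted. Vancomycin was the positive control.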

Data set [11] deals with Enterococcus. The experiment in a line: Antibacterial activity against vancomycin-resistant Enterococcus. It is filed as functional.
For data set [12], the system named is Escherichia coli. Briefly: Antibacterial activity against Escherichia coli. It is filed as functional.
Data set [13] deals with CHO. The experiment in a line: Cytotoxicity against CHO cells assessed as cell viability at 25 to 100 times MIC after 24 hrs by MTS assay. It is filed as cell-based, Cricetulus griseus. Conditions: chinese hamster. An outline of the steps:
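CHO cells in RPMI-1640 were seeded at 5000 cells/well, allowed to attach overnight, then exposed to 25, 50 and 100 mg/L for 24 h. MTS was added for 120 min and absorbance read at 505 nm. Results are % versus untreated controls (with or without 5% DMSO), from at least three experiments.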

The test system of data set [14] is Staphylococcus aureus. The experiment in a line: Antibacterial activity against Staphylococcus aureus assessed as depolarization at […] measured for 60 mins by fluorescence spectrophotometer relative to nisin. It is filed as functional, organism-based. An outline of the steps:
as §2

Converted amounts (≈) assume the structure as drawn. The source made the active and inactive calls. The calls are words filed in the database; no cut-off is given here. Bounds are passed on as bounds.

For the compound `Cn1cc(NC(=O)c2ccc(C(=O)c3ccc(C(=O)Nc4cn(C)c(C(=O)NCCN5CCCC5)n4)cc3)cc2)nc1C(=O)NCCN1CCCC1`, the minimal inhibitory concentration (MIC) in data set [1] and in data set [2] was 32 µg/mL (≈ 45.1 µM) each time.
As for `CC(=O)NC[C@H]1CN(c2ccc(N3CCOCC3)c(F)c2)C(=O)O1`, the outcome in data set [3] was Active.
For `Cn1cc(NC(=O)CCCCCCCCCCCC(=O)Nc2cc(C(=O)NCCN3CCCC3)n(C)c2)cc1C(=O)NCCN1CCCC1`, the outcome in [4] was inactive. Further, the minimal inhibitory concentration (MIC) in data set [1] and in data set [2] was over 32 µg/mL throughout. The compound further yielded a Ka in data set [5] of 0.021 ×10⁶ /M.
As for `CN(C)CCCNC(=O)c1cc(NC(=O)c2ccc(C(=O)c3ccc(C(=O)Nc4cc(C(=O)NCCCN(C)C)n(C)c4)cc3)cc2)cn1C`, the figures for the MIC in data set [6], in [1] and in [2] were 8 µg/mL (≈ 11.7 µM), 16 µg/mL (≈ 23.4 µM) and 8 µg/mL (≈ 11.7 µM), respectively. This compound also yielded a Ka in [5] of 1 ×10⁶ /M.
As for `Cn1cc(NC(=O)c2ccccc2)cc1C(=O)NCCN1CCCC1`, the minimal inhibitory concentration (MIC) in data set [1] and in data set [2] was over 32 µg/mL throughout. The same compound showed a Ka in data set [5] of 0.11 ×10⁶ /M.
In the case of `CN(C)c1ccc(NC(=O)c2nc(NC(=O)c3ccc(C(=O)c4ccc(C(=O)Nc5cn(C)c(C(=O)Nc6ccc(N(C)C)cc6)n5)cc4)cc3)cn2C)cc1`, the MIC in [1] and in data set [2] was over 32 µg/mL in each case.
On to `Cn1cc(NC(=O)c2ccc(C(=O)c3ccc(C(=O)Nc4cn(C)c(C(=O)NCCN5CCCCC5)n4)cc3)cc2)nc1C(=O)NCCN1CCCCC1`, for which the minimum inhibitory concentration (MIC) is 8 µg/mL (≈ 10.9 µM) in [1] and 4 µg/mL (≈ 5.43 µM) in data set [2]. Moreover, the outcome in data set [7] and in data set [8] was Active.
Take `CO[C@H]1/C=C/O[C@@]2(C)Oc3c(C)c(O)c4c(O)c(c(/C=N/N5CCN(C)CC5)c(O)c4c3C2=O)NC(=O)/C(C)=C\C=C\[C@H](C)[C@H](O)[C@@H](C)[C@@H](O)[C@@H](C)[C@H](OC(C)=O)[C@@H]1C`: the outcome in data set [9] was Active.
`Cn1cc(NC(=O)c2ccc(C(=O)c3ccccc3)cc2)cc1C(=O)NCCN1CCCC1`: the Ka in [5] came out at 0.106 ×10⁶ /M.
With `Cn1cc(NC(=O)c2ccc(C(=O)c3ccc(C(=O)Nc4cc(C(=O)NCCN5CCOCC5)n(C)c4)cc3)cc2)cc1C(=O)NCCN1CCOCC1`, the MIC in [1] came out at 8 µg/mL (≈ 10.8 µM); in [2], 4 µg/mL (≈ 5.41 µM).
Regarding `CN[C@H](CC(C)C)C(=O)N[C@H]1C(=O)N[C@@H](CC(N)=O)C(=O)N[C@H]2C(=O)N[C@H]3C(=O)N[C@H](C(=O)N[C@H](C(=O)O)c4cc(O)cc(O)c4-c4cc3ccc4O)[C@H](O)c3ccc(c(Cl)c3)Oc3cc2cc(c3O[C@@H]2O[C@H](CO)[C@@H](O)[C@H](O)[C@H]2O[C@H]2C[C@](C)(N)[C@H](O)[C@H](C)O2)Oc2ccc(cc2Cl)[C@H]1O`, in data set [10], the result was Active.
Turning to `Cn1cc(NC(=O)c2ccc(C(=O)c3ccc(C(=O)Nc4cc(C(=O)NCCN5CCCC5)n(C)c4)cc3)cc2)cc1C(=O)NCCN1CCCC1`, the minimum inhibitory concentration (MIC) in [6] was determined as 0.5 µg/mL (≈ 0.707 µM); in data set [1], 2 µg/mL (≈ 2.83 µM); in data set [2], 1 µg/mL (≈ 1.41 µM); in [11] it was 4 µg/mL (≈ 5.66 µM); in data set [12] it was 16 µg/mL (≈ 22.6 µM). Further, the Ka in data set [5] turned out to be 0.679 ×10⁶ /M. In addition, the result in data set [7], in [8] and in [14] was Active. The Activity result in data set [13] was “Not Active”.
In the case of `Cn1cc(NC(=O)c2ccc(C(O)c3ccc(C(=O)Nc4cc(C(=O)NCCN5CCCCC5)n(C)c4)cc3)cc2)cc1C(=O)NCCN1CCCCC1`, the minimum inhibitory concentration (MIC) in [1] and in data set [2] was over 32 µg/mL throughout. This compound had a Ka in data set [5] of 0.0098 ×10⁶ /M.

The values above are taken from ChEMBL document CHEMBL1152984, “Design, synthesis, and structure-activity relationships of benzophenone-based tetraamides as novel antibacterial agents” (J Med Chem, 2009).
